Tests used:
Klebsiella pneumoniae [1] = experiment: Antimicrobial activity against Klebsiella pneumoniae LMG 20218 assessed as inhibition of bacterial growth in presence of D11 incubated for 20 hrs; conditions: LMG 20218, 20 h
Enterococcus faecalis [2] = experiment: Antibacterial activity against Enterococcus faecalis LMG 08222 assessed as inhibition of bacterial growth incubated for 20 hrs by CLSI based broth microdilution method; format: functional
Summary of the method: (§1)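 Broth microdilution in cation-adjusted Mueller-Hinton broth following CLSI guidelines. DMSO stocks were at 10 mM; compounds were twofold serially diluted over 128 to 2 μM. The inoculum was at 5 × 10⁵, prepared from colonies grown 20 h at 37 °C and adjusted to 0.5 McFarland. Plates ran 20 h at 37 °C with OD600 read-out. MIC was the lowest concentration inhibiting visible growth, in triplicate.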

Bacillus cereus [3] = experiment: Bacteriostatic activity against Bacillus cereus ATCC 10987 assessed as inhibition of bacterial growth; format: functional
Summary of the method: (§2)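 A standard MIC plate (128–2 μM, cMHB, 20 h, 37 °C) was read at OD600. Each well then seeded at 10% a fresh compound-free cMHB plate, grown another 20 h at 37 °C and read at OD600. No growth at the same concentration in both plates counted as bactericidal. Growth above the MIC counted as bacteriostatic. Done in triplicate.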

Enterococcus faecium [4] = experiment: Antibacterial activity against Enterococcus faecium LMG 16003; format: functional, organism-based; conditions: DDE = dose-dependent effect
Summary of the method: (§3)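 Cultures were inoculated at 2% and grown at 37 °C, with OD600 read every 5 min for 8 h. NDI-10 was added at exponential-phase onset (~3 h). Concentrations were 32, 16, 8 and 4 μM for E. coli, and 16, 8, 4 and […] μM for the Gram-positive strains.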

Escherichia coli [5] = experiment: Antibacterial activity against Escherichia coli LMG 8223; format: functional, organism-based; conditions: DDE = dose-dependent effect
Summary of the method: as §3

DNA [6] = experiment: Stabilization of Staphylococcus aureus in G-quadruplex DNA GGA AGG AGG GGT GAC AGG G assessed as change in melting temperature at 10 uM incubated for 16 hrs by […]; format: nucleic-acid assay
Summary of the method: (§4)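 Readout was CD melting, not FRET: 2.5 μM oligonucleotide in 10 mM lithium cacodylate pH 7.4 with KCl set per sequence (initial Tm 60-70 °C). Annealed 95 °C 5 min, cooled to room temperature over 4 h, then ligand 10 μM (4 equiv) equilibrated 16 h at 20 °C. Ellipticity at 260 nm tracked every 0.1 °C, 20-95 °C at 5 °C/min; Tm by van't Hoff two-state fit.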

Staphylococcus aureus [7] = experiment: Bacteriostatic activity against Staphylococcus aureus LMG 8224 assessed as inhibition of bacterial growth; format: functional
Summary of the method: as §2

Klebsiella aerogenes [8] = experiment: Antimicrobial activity against Enterobacter aerogenes LMG 02094 assessed as inhibition of bacterial growth in presence of D11 incubated for 20 hrs; conditions: LMG 02094, 20 h
Enterococcus faecium [9] = experiment: Antimicrobial activity against Enterococcus faecium LMG 16003 assessed as inhibition of bacterial growth in presence of D11 incubated for 20 hrs; conditions: LMG 16003, 20 h
Acinetobacter baumannii = experiment: Bacteriostatic activity against Acinetobacter baumannii LMG 01041 assessed as inhibition of bacterial growth; format: functional
Summary of the method: as §2

Salmonella enterica = experiment: Antimicrobial activity against Salmonella enterica LMG 07233 assessed as inhibition of bacterial growth in presence of D11 incubated for 20 hrs; conditions: LMG 07233, 20 h
Klebsiella aerogenes [10] = experiment: Bacteriostatic activity against Enterobacter aerogenes LMG 02094 assessed as inhibition of bacterial growth; format: functional
Summary of the method: as §2

Klebsiella pneumoniae [11] = experiment: Bactericidal activity against Klebsiella pneumoniae LMG 20218 assessed as inhibition of bacterial growth; format: functional
Summary of the method: as §2

Bacillus cereus [12] = experiment: Antibacterial activity against Bacillus cereus ATCC 14579 assessed as inhibition of bacterial growth incubated for 20 hrs by CLSI based broth microdilution method; format: functional
Summary of the method: as §1

Enterobacter cloacae = experiment: Bactericidal activity against Enterobacter cloacae LMG 02783 assessed as inhibition of bacterial growth; format: functional
Summary of the method: as §2

Klebsiella pneumoniae [13] = experiment: Antibacterial activity against Klebsiella pneumoniae LMG 20218 assessed as inhibition of bacterial growth incubated for 20 hrs by CLSI based broth microdilution method; format: functional
Summary of the method: as §1

DNA [14] = experiment: Stabilization of Staphylococcus aureus in G-quadruplex DNA GGA AGG AGG GGT GAC AGG G assessed as melting temperature at 10 uM incubated for 16 hrs […]; format: nucleic-acid assay
Summary of the method: as §4

Staphylococcus aureus [15] = experiment: Antibacterial activity against Staphylococcus aureus LMG 8224 infected in Galleria mellonella assessed as survival at 5 to 10 mg/kg after 3 days; conditions: dose 5-10 mg/kg, time 3 day
Bacillus cereus [16] = experiment: Antimicrobial activity against Bacillus cereus ATCC 10987 assessed as inhibition of bacterial growth in presence of D11 incubated for 20 hrs; conditions: ATCC 10987, 20 h
DNA [17] = experiment: Stabilization of Escherichia coli in G-quadruplex DNA GGG GGA GGA GGA CGG GGG assessed as melting temperature at 10 uM incubated for 16 hrs by […]; format: nucleic-acid assay
Summary of the method: as §4

DNA [18] = experiment: Stabilization of Escherichia coli in G-quadruplex DNA GGG GCG GGG TGG GTT GG assessed as melting temperature at 10 uM incubated for 16 hrs by FRET method; format: nucleic-acid assay
Enterococcus faecalis [19] = experiment: Bacteriostatic activity against Enterococcus faecalis V583 assessed as inhibition of bacterial growth; format: functional
Summary of the method: as §2

DNA [20] = experiment: Stabilization of Escherichia coli in G-quadruplex DNA GGT GGG GAG GGG TAA GGG G assessed as change in melting temperature at 10 uM incubated for 16 hrs by FRET method; format: nucleic-acid assay; conditions: in the assay text read “by CD melting method” for “by FRET method”
Summary of the method: as §4

Staphylococcus aureus [21] = experiment: Antibacterial activity against Staphylococcus aureus LMG 8224 assessed as inhibition of bacterial growth incubated for 20 hrs by CLSI based broth microdilution method; format: functional
Summary of the method: as §1

DNA [22] = experiment: Stabilization of Staphylococcus aureus in G-quadruplex DNA GGGTTTGGGGCGGCGGTTGG assessed as melting temperature at 10 uM incubated for 16 hrs by […]; format: nucleic-acid assay
Summary of the method: as §4

Enterococcus faecalis [23] = experiment: Antibacterial activity against Enterococcus faecalis V583 assessed as inhibition of bacterial growth incubated for 20 hrs by CLSI based broth microdilution method; format: functional
Summary of the method: as §1

Escherichia coli [24] = experiment: Antibacterial activity against Escherichia coli LMG 8223 infected in Galleria mellonella assessed as survival at 5 to 10 mg/kg after 5 days; format: functional; conditions: dose 5-10 mg/kg, time 5 day
Summary of the method: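 Larvae, 20 per group, were infected with 10 µL of saline-washed bacteria into the left proleg: E. coli at 10⁶ CFU/worm and S. aureus at 10⁵ CFU/worm. After 1 h at 37 °C, the compound (5 or 10 mg/kg) was injected into the last right proleg. Controls were meropenem 5 mg/kg (E. coli), rifampicin 10 mg/kg (S. aureus) and NaCl 0.9%. Mortality was followed over 5 d at 37 °C.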

In the case of `CN(C)CCCn1c(=O)c2ccc3c(=O)n(CCCN(C)C)c(=O)c4c5[nH]c6ccccc6[nH]c5c(c1=O)c2c34.O=C(O)C(F)(F)F.O=C(O)C(F)(F)F`, the MIC (Klebsiella pneumoniae [1]) is reported as 16 µM, the MIC (Enterococcus faecalis [2]) is reported as 8 µM and the MIC (Bacillus cereus [3]) is reported as 64 µM. The Activity (Enterococcus faecium [4]) was “Dde”, the Activity (Escherichia coli [5]) was “Dde” and the ΔTm (DNA [6]) was over 30.8 °C. For the same compound, the MIC (Staphylococcus aureus [7]) was 128 µM, the MIC (Klebsiella aerogenes [8]) was 8 µM and the MIC (Enterococcus faecium [9]) was 4 µM. For the same compound, the MIC (Acinetobacter baumannii) was 128 µM, the MIC (Salmonella enterica) was under 0.5 µM and the MIC (Klebsiella aerogenes [10]) was over 128 µM. For the same compound, the MIC (Klebsiella pneumoniae [11]) was over 128 µM, the MIC (Bacillus cereus [12]) was 8 µM and the MIC (Enterobacter cloacae) was 8 µM. It also gave an MIC (Klebsiella pneumoniae [13]) of over 128 µM, a Tm (DNA [14]) of over 95 °C and an Activity (Staphylococcus aureus [15]) of 70%. The MIC (Bacillus cereus [16]) was 8 µM, the Tm (DNA [17]) was over 95 °C and the Tm (DNA [18]) was 82.5 °C. The MIC (Enterococcus faecalis [19]) was 64 µM, the ΔTm (DNA [20]) was 31 °C and the MIC (Staphylococcus aureus [21]) was 16 µM. For the same compound, the Tm (DNA [22]) was over 95 °C, the MIC (Enterococcus faecalis [23]) was 4 µM and the Activity (Escherichia coli [24]) was 90%.

Reference: ChEMBL document CHEMBL5154669, “G-Quadruplex DNA as a Target in Pathogenic Bacteria: Efficacy of an Extended Naphthalene Diimide Ligand and Its Mode of Action” (J Med Chem, 2022)
